Measurements: ChEMBL document CHEMBL1139875, “Discovery of 4-aminobutyric acid derivatives possessing anticonvulsant and antinociceptive activities: a hybrid pharmacophore approach” (2007)
The source made the active and inactive calls. No cut-off for these calls is given here.

How the values were obtained:
[1] = tested on: Rattus norvegicus; assay: Antihyperalgesic effects in Sprague-Dawley rat SNL model assessed as duration of paw withdrawal at 100 mg/kg, ip after 2 hrs, ip; type: functional; conditions: route intraperitoneal
Outline: (§1)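 L5 SNL rats (n = 4), dosed 100 mg/kg i.p. (vehicle 30% v/v PEG 400 in water). Pin-prick to midplantar ipsilateral left hindpaw; withdrawal duration, mean of three responses; ≥2 s defined abnormal. Mean ± SEM; one-way ANOVA with Bonferroni versus predrug.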

[2] = tested on: Rattus norvegicus; assay: Anti-cold allodynia effect in Sprague-Dawley rat SNL model assessed as duration of paw withdrawal 100 mg/kg, ip after 1 hrs; type: functional; conditions: route intraperitoneal
Outline: (§2)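 Left L5 spinal nerve ligation under pentobarbital (65 mg/kg i.p.). Allodynic rats dosed i.p. 100 mg/kg, vehicle 30% v/v PEG 400 in water. Acetone (100-200 µL) misted onto midplantar affected paw after 10 min acclimatization; paw withdrawal duration, mean of three samples at least 3 min apart; n = 4 rats.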

[3] = tested on: Rattus norvegicus; assay: Antihyperalgesic effects in Sprague-Dawley rat SNL model assessed as duration of paw withdrawal at 100 mg/kg, ip after 1.5 hrs, ip; type: functional; conditions: route intraperitoneal; outline: as §1
[4] = tested on: Rattus norvegicus; assay: Anti-dynamic allodynia effect in Sprague-Dawley rat SNL model assessed as latency to paw withdrawal 100 mg/kg, ip after 2 hrs; type: functional; conditions: route intraperitoneal
Outline: (§3)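 Left L5 spinal nerve ligation rats, tested preoperatively and 9 days postoperatively, then given 100 mg/kg i.p. (vehicle 30% v/v PEG 400 in water). After 10 min acclimatization, plantar surface of affected paw stroked mildly with a cotton-bud; paw lift response recorded. n = 4; retested 0.5-2.5 h post-dose.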

[5] = tested on: Mus musculus; assay: Anticonvulsant activity in Swiss Albino mouse at 300 mg/kg, ip after 0.5 hr by scPTZ test; type: functional, organism-based; set-up: dose 300 mg/kg
Outline: (§4)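 Mice (Swiss, 20-25 g) given i.p. doses of 30, 100 and 300 mg/kg under ADD program protocols, three per group, examined at 0.5 and 4 h in MES, scPTZ, scSTY or scPIC seizure tests. Value is the minimum dose protecting half or more of the mice.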

[6] = tested on: Rattus norvegicus; assay: Anti-cold allodynia effect in Sprague-Dawley rat SNL model assessed as duration of paw withdrawal 100 mg/kg, ip after 2 hrs; type: functional; conditions: route intraperitoneal; outline: as §2
[7] = tested on: Rattus norvegicus; assay: Anti-dynamic allodynia effect in Sprague-Dawley rat SNL model assessed as latency to paw withdrawal 100 mg/kg, ip after 1.5 hrs; type: functional; conditions: route intraperitoneal; outline: as §3
[8] = tested on: Rattus norvegicus; assay: Antihyperalgesic effects in Sprague-Dawley rat SNL model assessed as duration of paw withdrawal at 100 mg/kg, ip after 2.5 hrs, ip; type: functional; conditions: route intraperitoneal; outline: as §1
[9] = tested on: Rattus norvegicus; assay: Anti-dynamic allodynia effect in Sprague-Dawley rat SNL model assessed as latency to paw withdrawal 100 mg/kg, ip after 0.5 hr; type: functional; conditions: route intraperitoneal; outline: as §3
[10] = tested on: Mus musculus; assay: Analgesic activity in Swiss Albino mouse assessed as number of acetic acid-induced writhing per 30 min after 100 mg/kg, ip; type: functional; conditions: route intraperitoneal
Outline: (§5)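 Mice in groups of six dosed i.p. at 100 mg/kg, controls receiving 30% v/v PEG 400 in water. Writhing induced by i.p. 0.1 mL of 3% v/v acetic acid 1 h after drug. Writhes (abdominal stretch with at least one hind limb extended) counted over 30 min; % inhibition calculated. Mean ± SEM, Student's t test.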

[11] = tested on: Mus musculus; assay: Anticonvulsant activity in Swiss Albino mouse at 300 mg/kg, ip after 0.5 hr by scSTY test; type: functional, organism-based; set-up: dose 300 mg/kg; outline: as §4
[12] = tested on: Rattus norvegicus; assay: Anti-dynamic allodynia effect in Sprague-Dawley rat SNL model assessed as latency to paw withdrawal 100 mg/kg, ip after 2.5 hrs; type: functional; conditions: route intraperitoneal; outline: as §3
[13] = tested on: Mus musculus; assay: Anticonvulsant activity in Swiss Albino mouse at 300 mg/kg, ip after 4 hrs by MES test; type: functional, organism-based; set-up: dose 300 mg/kg; outline: as §4
[14] = tested on: Mus musculus; assay: Neurotoxicity in Swiss Albino mouse at 300 mg/kg, ip after 0.5 hr by rotarod test; type: functional, organism-based; set-up: dose 300 mg/kg
Outline: (§6)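 Swiss mice (20-25 g) are trained on an accelerating rotorod (10 rpm, 3.2 cm rod), then injected i.p. at 30, 100 or 300 mg/kg, with three per group. Neurotoxicity means failure to keep equilibrium for at least 1 min in each of three trials, checked at 0.5 and 4 h. The value reported is the minimum dose affecting half or more of the mice.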

[15] = tested on: Mus musculus; assay: Anticonvulsant activity in Swiss Albino mouse at 300 mg/kg, ip after 4 hrs by scPIC test; type: functional, organism-based; set-up: dose 300 mg/kg; outline: as §4
[16] = tested on: Rattus norvegicus; assay: Anti-cold allodynia effect in Sprague-Dawley rat SNL model assessed as duration of paw withdrawal 100 mg/kg, ip after 1.5 hrs; type: functional; conditions: route intraperitoneal; outline: as §2
[17] = tested on: Mus musculus; assay: Anticonvulsant activity in Swiss Albino mouse at 300 mg/kg, ip after 0.5 hr by MES test; type: functional, organism-based; set-up: dose 300 mg/kg; outline: as §4
[18] = tested on: Mus musculus; assay: Anticonvulsant activity in Swiss Albino mouse at 300 mg/kg, ip after 4 hrs by scSTY test; type: functional, organism-based; set-up: dose 300 mg/kg; outline: as §4
[19] = tested on: Rattus norvegicus; assay: Antihyperalgesic effects in Sprague-Dawley rat CCI model assessed as duration of paw withdrawal at 100 mg/kg, ip after 2.5 hrs; type: functional; conditions: route intraperitoneal
[20] = tested on: Rattus norvegicus; assay: Antihyperalgesic effects in Sprague-Dawley rat CCI model assessed as duration of paw withdrawal at 100 mg/kg, ip after 2 hrs; type: functional; conditions: route intraperitoneal
[21] = tested on: Rattus norvegicus; assay: Antihyperalgesic effects in Sprague-Dawley rat CCI model assessed as duration of paw withdrawal at 100 mg/kg, ip after 1 hr; type: functional; conditions: route intraperitoneal
[22] = tested on: Mus musculus; assay: Neurotoxicity in Swiss Albino mouse at 300 mg/kg, ip after 4 hrs by rotarod test; type: functional, organism-based; set-up: dose 300 mg/kg; outline: as §6
[23] = tested on: Rattus norvegicus; assay: Anti-cold allodynia effect in Sprague-Dawley rat SNL model assessed as duration of paw withdrawal 100 mg/kg, ip after 2.5 hrs; type: functional; conditions: route intraperitoneal; outline: as §2
[24] = tested on: Rattus norvegicus; assay: Antihyperalgesic effects in Sprague-Dawley rat SNL model assessed as duration of paw withdrawal at 100 mg/kg, ip after 0.5 hr, ip; type: functional; conditions: route intraperitoneal; outline: as §1
[25] = tested on: Rattus norvegicus; assay: Antihyperalgesic effects in Sprague-Dawley rat CCI model assessed as duration of paw withdrawal at 100 mg/kg, ip after 1.5 hrs; type: functional; conditions: route intraperitoneal
[26] = tested on: Mus musculus; assay: Anticonvulsant activity in Swiss Albino mouse at 300 mg/kg, ip after 0.5 hr by scPIC test; type: functional, organism-based; set-up: dose 300 mg/kg; outline: as §4
[27] = tested on: Rattus norvegicus; assay: Anti-cold allodynia effect in Sprague-Dawley rat SNL model assessed as duration of paw withdrawal 100 mg/kg, ip after 0.5 hr; type: functional; conditions: route intraperitoneal; outline: as §2
[28] = tested on: Rattus norvegicus; assay: Antihyperalgesic effects in Sprague-Dawley rat CCI model assessed as duration of paw withdrawal at 100 mg/kg, ip after 0.5 hr; type: functional; conditions: route intraperitoneal
[29] = tested on: Rattus norvegicus; assay: Antihyperalgesic effects in Sprague-Dawley rat SNL model assessed as duration of paw withdrawal at 100 mg/kg, ip after 1 hr, ip; type: functional; conditions: route intraperitoneal; outline: as §1
[30] = tested on: Rattus norvegicus; assay: Anti-dynamic allodynia effect in Sprague-Dawley rat SNL model assessed as latency to paw withdrawal 100 mg/kg, ip after 1 hr; type: functional; conditions: route intraperitoneal; outline: as §3
[31] = tested on: Mus musculus; assay: Analgesic activity in Swiss Albino mouse assessed as inhibition of acetic acid-induced writhing responses at 100 mg/kg, ip; type: functional; conditions: route intraperitoneal; outline: as §5

Structure (SMILES): O=C(O)CCCNC(=O)NN=C1CCCC1
- Activity [1]: 9.6 s
- Activity [2]: 11.2 s
- Activity [3]: 5.1 s
- Activity [4]: 10.3 s
- Activity [5]: inactive
- Activity [6]: 11 s
- Activity [7]: 7.8 s
- Activity [8]: 8.6 s
- Activity [9]: 5.7 s
- Activity [10]: 18
- Activity [11]: inactive
- Activity [12]: 10.92 s
- Activity [13]: Active
- Activity [14]: Active
- Activity [15]: inactive
- Activity [16]: 10.9 s
- Activity [17]: inactive
- Activity [18]: inactive
- Activity [19]: 25.3 s
- Activity [20]: 22.8 s
- Activity [21]: 30.7 s
- Activity [22]: Active
- Activity [23]: 1.9 s
- Activity [24]: 5.3 s
- Activity [25]: 17.7 s
- Activity [26]: inactive
- Activity [27]: 12 s
- Activity [28]: 32.1 s
- Activity [29]: 9.9 s
- Activity [30]: 6.6 s
- inhibition in vivo at 100 mg/kg [31]: 90%
